Assay outcomes: PubChem, several laboratories
This is a sample that favours compounds with a hit; in the whole collection about 2.7% have one here.
ASAP1 GAP inh = blocks human ASAP1-stimulated Arf1 GTP hydrolysis. AID 624377. GDP FP detection. 360,000 tested, 0.19% active. Q9ULH1. inhibition, % at 16.5 µM; in the data active means inhibition above about 25%
Target sequence (Q9ULH1 325-724 limits assumed): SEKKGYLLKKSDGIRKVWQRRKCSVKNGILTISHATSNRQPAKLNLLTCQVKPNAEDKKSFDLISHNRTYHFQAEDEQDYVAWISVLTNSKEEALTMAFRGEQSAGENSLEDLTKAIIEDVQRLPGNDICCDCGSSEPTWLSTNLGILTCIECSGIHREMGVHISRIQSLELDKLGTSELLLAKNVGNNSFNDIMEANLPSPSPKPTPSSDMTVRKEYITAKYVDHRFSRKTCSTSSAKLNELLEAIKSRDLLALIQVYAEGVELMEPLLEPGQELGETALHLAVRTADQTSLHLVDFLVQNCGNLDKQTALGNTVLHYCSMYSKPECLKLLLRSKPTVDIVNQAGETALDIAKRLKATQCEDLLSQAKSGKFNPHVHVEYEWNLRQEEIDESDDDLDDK
Rev-erbA mod = modulates human Rev-erb alpha binding to DNA; P20393; Rev-erbα–FITC-DNA binding, fluorescence polarization, 90 min; activity, % at 10 µM; 370,000 tested, 0.79% active; AID 1259318;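 active means activity above about 14%, limit read from the data; passing the limit was not always enough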
bovine MsrA act = bovine methionine sulfoxide reductase A activation; purified bovine MsrA, absorbance read-out; activation, % at 10.6 µM; 360,000 tested, 0.3% active; in the data active means activation above about 7.5%
ARFGAP1 inhibitor = rat ARFGAP1 inhibition; Arfgap1-stimulated ARF1 GTP hydrolysis, GDP FP detection; inhibition, % at 16.5 µM; 360,000 tested, 0.26% active; AID 651572;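 active means inhibition above a per-plate limit, mean inhibition of low control wells plus 3 SD, cut at about 25% in these data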
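System: truncated rat Arfgap1 GAP domain / Benchmarks: high control wells lacking Arfgap1, low control full reaction with DMSO / Times: compound-enzyme preincubation 20 min, reaction 120 min, detection 60 min, 25 °C / Repeats: one replicate per compound / Also added: human ARF1(Δ1-17)-GTP substrate / Measured by: Tracer-displacement fluorescence polarization with EDTA stop, 620/688 nm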
MsrA inhibitor = inhibits bovine methionine sulfoxide reductase A; inhibition, % at 15.5 µM; purified bovine MsrA, absorbance read-out; 360,000 tested, 0.75% active; AID 651718; in the data active means inhibition above about 4.5%
HGIII-sPLA2 inh = Blocks human group III sPLA2 activity | inhibition, % at 12.2 µM | QFRET BODIPY PC-A2 liposome hydrolysis, fluorescence | 370,000 tested, 0.56% active | Q9NZ20 | AID 743126;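 active means inhibition above mean plus 3 SD of compounds lying within the high and low control bounds, cut at about 19% in these data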
NR1D1 mod conf = confirmation of modulators of human Rev-erb alpha DNA binding. AID 1259319. 3,000 tested, 61% active. shares compounds with Rev-erbA mod. activation, % at 25 µM. Rev-erb alpha FITC-DNA binding, fluorescence polarization, 90 min;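 active means activation at or above a set limit, or at least 3 SD above the negative control mean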
RORg counter = counter-screen for Rev-erb alpha modulators: RORgamma DNA binding | shares compounds with Rev-erbA mod | purified RORgamma protein-FITC-DNA binding, fluorescence polarization | IC50, µM | 910 tested, 8% active;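 active means Compounds whose fitted half-maximal concentration for disrupting protein-DNA binding is below 10 micromolar; the record names Rev-erb in its text, so the target is in doubt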
Of the large screens only hits and unclear results are named; the others gave an inactive call (follow-up assays come after a bar, where shown).

CCC(=O)c1ccc(OCC(=O)Nc2ccccc2C(=O)NC2CC2)cc1	Rev-erbA mod 22 | NR1D1 mod conf 96 | RORg counter inactive
CCC(CC)C1=NN2C(=N)/C(=C\c3cc(C)n(-c4cccc(C)c4)c3C)C(=O)N=C2S1	Rev-erbA mod 32 | NR1D1 mod conf inactive
O=C(N=C1N(CC2CC2)CC2(C=C3CCCCC3n3c(=O)n(-c4ccccc4)c(=O)n32)N1C(=O)OCc1ccccc1)c1ccccc1 (stereo not drawn)	none (no result: ASAP1 GAP inh, bovine MsrA act, ARFGAP1 inhibitor, MsrA inhibitor)
N#Cc1cc(C#N)c(N2CCN(c3cccc(Cl)n3)CC2)nc1N	Rev-erbA mod 26 | NR1D1 mod conf 71 | RORg counter inactive
CCOc1ccc(CCNC(=O)c2ccc3[nH]ccc3c2)cc1OCC	none (no result: ASAP1 GAP inh, bovine MsrA act, ARFGAP1 inhibitor, MsrA inhibitor)
Nc1nc(-c2cccs2)c(-c2cccs2)s1	Rev-erbA mod 282 | NR1D1 mod conf 244 | RORg counter inactive
CCN1CCN(c2nc(Nc3cccc(C)c3)nc(N)c2[N+](=O)[O-])CC1	none
O=C(c1ccccc1F)N1C(=O)c2cccc3cccc1c23	Rev-erbA mod 25 | NR1D1 mod conf inactive
CON(C)C(=O)[C@H]1C[C@@H]2[C@H](C[C@@H](c3ccccc3)[C@H]1C)N(c1ccc(F)cc1)C(=O)N2CCCOc1ccccc1	none (no result: bovine MsrA act)
O=C(Cn1nnc(-c2ccccc2NC(=O)c2ccccc2F)n1)NC1CCCC1	Rev-erbA mod 23 | NR1D1 mod conf 27
COCCNc1nc2sc3c(c2c(=O)n1Cc1ccco1)CCCCC3	Rev-erbA mod 49 | NR1D1 mod conf 23
COc1ccc(-c2csc(C(C)(NC(C)=O)c3ccccc3)n2)cc1 (stereo not drawn)	none
Cc1nc(C(=O)Nc2ccccc2Cl)cc2c1[nH]c1ccccc12	Rev-erbA mod 21 | NR1D1 mod conf inactive
COc1cc(C(=O)NCc2ccncc2)cc(OC)c1OC	none
O=[N+]([O-])c1ccc(N=Nc2ccc(O)cc2O)cc1	Rev-erbA mod 37 | NR1D1 mod conf 23
Cc1ccccc1-c1csc(N)n1	none
CCOc1ccc(Oc2c(Cl)cnn(Cc3cccc4ccccc34)c2=O)cc1	none (no result: ASAP1 GAP inh, bovine MsrA act, ARFGAP1 inhibitor, MsrA inhibitor)
O=c1c2cc(F)ccc2[nH]c(=S)n1Cc1ccc(F)cc1	Rev-erbA mod 57 | NR1D1 mod conf 17
O=C1C(Cl)=C(NC2CCCCC2)C(=O)N1c1ccc(Cl)cc1	Rev-erbA mod 40 | NR1D1 mod conf inactive
COC(=O)c1ccc(S(=O)(=O)N2CCC(NC(=O)CCc3ccccc3)CC2)cc1	none (no result: ASAP1 GAP inh, bovine MsrA act, ARFGAP1 inhibitor, MsrA inhibitor)
COC(=O)c1sc2nc(SCc3ccccc3C)n(N)c(=O)c2c1C	Rev-erbA mod 107 | NR1D1 mod conf inactive
CCc1nc2ccc(C(=O)NCc3ccc4c(c3)OCO4)cn2c1N(CCC(C)C)CCN(C)C	none
O=C(CCCn1c(=O)c2cccn2c2cccnc21)NCc1cccc(Br)c1	Rev-erbA mod 45 | NR1D1 mod conf 19
O=C(NCCc1ccccc1)OCc1cn(Cc2ccc(Cl)cc2)nn1	none (no result: ASAP1 GAP inh, bovine MsrA act, ARFGAP1 inhibitor, MsrA inhibitor)
Oc1c(C=Nc2cccc3cccnc23)sc2ccccc12	Rev-erbA mod 26 (no result: bovine MsrA act) | NR1D1 mod conf 36 | RORg counter inactive
C=CCNC(=O)Cn1nnc(-c2ccc(-c3ccc(OC)cc3)cc2)n1	Rev-erbA mod 39 | NR1D1 mod conf inactive
O=C(Cn1nc2sc3ccccc3n2c(=O)c1=O)c1cccs1	none
O=C(Nc1ccc(F)cc1)c1cc(-c2ccncc2)nc2c(Cl)cccc12	Rev-erbA mod 24 | NR1D1 mod conf inactive
CCOc1ccc(CCNC(=O)Cn2ncn3nc(-c4ccc(OC)cc4)cc3c2=O)cc1OCC	Rev-erbA mod 23 | NR1D1 mod conf inactive
CC1=C(C(=O)Nc2ccccc2C)C(c2ccc(C)o2)C2=C(CCCC2=O)N1 (stereo not drawn)	none
CN(/N=C/c1cccnc1)c1cnn(-c2ccc(F)c(Cl)c2)c(=O)c1Cl	Rev-erbA mod 25.9 | NR1D1 mod conf inactive
